Compounds with a hit are over-represented: about 4.8% of the library has one in this group of screens.
ATG4B inh – inhibitors of human ATG4B cysteine protease; inhibition, % at 8.33 µM; hit rate 0.51% among 340,000; ATG4B cleavage of LC3-PLA2, NBD-HPC fluorescence, 1 h; AID 504462; Q9Y4P1; in the data active = inhibition above about 40%
Target sequence (Q9Y4P1 whole entry, looked up): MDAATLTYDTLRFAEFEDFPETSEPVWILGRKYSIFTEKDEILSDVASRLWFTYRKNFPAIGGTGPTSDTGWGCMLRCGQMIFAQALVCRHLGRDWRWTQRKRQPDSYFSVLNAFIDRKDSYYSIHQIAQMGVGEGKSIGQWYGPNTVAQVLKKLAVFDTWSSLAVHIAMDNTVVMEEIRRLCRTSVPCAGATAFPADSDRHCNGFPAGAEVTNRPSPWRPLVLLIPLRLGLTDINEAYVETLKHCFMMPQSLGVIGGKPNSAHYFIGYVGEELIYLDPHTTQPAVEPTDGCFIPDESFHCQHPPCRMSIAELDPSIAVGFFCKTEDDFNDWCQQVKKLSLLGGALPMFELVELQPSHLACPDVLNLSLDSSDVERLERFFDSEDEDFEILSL
UCH37 DUB inh – blocks the human deubiquitinase UCH37; hit rate 0.33% among 330,000; AID 588478; Q9Y5K5; inhibition, % (test concentration not listed); purified proteasome/UCH37, Ub-AMC cleavage fluorescence;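 active = mean inhibition over replicate wells above about 20%, limit read from the data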;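 note: 0% = compound-free wells with enzyme and 100% = wells lacking proteasome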
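Test system – human UCH37 enzyme supplied as purified proteasome complex · Incubation – 30 min preincubation with enzyme, 25 min cleavage at room temperature · Detection – AMC fluorescence from Ub-AMC cleavage, excitation 355 nm, emission 460 nm · Benchmarks – no-proteasome wells (full inhibition) and compound-free wells (no inhibition)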
ALR inh – blocks human ALR sulfhydryl oxidase activity | P55789 | purified ALR, DTT oxidation, H2O2 HRP-luminol luminescence | inhibition, % (concentration not given with the values) | hit rate 3.8% among 290,000;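 active = mean replicate inhibition above about 79%, with every replicate also reaching it, limit read from the data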
Calb FLC – affects C. albicans growth with fluconazole; hit rate 0.57% among 300,000; C. albicans CaCi-2 (fluconazole-resistant clinical isolate) + fluconazole, Alamar Blue growth, 48 h; growth inhibition, % (concentration not given with the values);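 active = growth inhibition above about 58% in most replicates, limit read from the data, passing the limit was not always enough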;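 note: all wells also contain fluconazole at 8 µg/ml as a sub-toxic cotreatment; 0% = median of DMSO wells and 100% = median of geldanamycin control wells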
NALP3 yeast inh – blocks the NALP3 inflammasome reconstituted in yeast. inhibition, % at 10 µM. hit rate 0.39% among 330,000. Yeast reconstituted NLRP3/ASC/caspase-1, beta-gal luminescence, 24 h. AID 2825;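 active = inhibition of 50% or more; inactive = inhibition below 50%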;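 note: plate controls were induced DMSO wells for no effect and uninduced yeast grown without galactose for full effect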
NALP1 yeast inh – NALP1 inhibition | S. cerevisiae NALP1/ASC/caspase-1 growth, X-gal OD620, 72 h | inhibition, % at 10 µM | hit rate 0.61% among 280,000 | AID 2071; in the data active = inhibition mostly above about 24%, no sharp cut-off; inactive = mostly below about 32%
Numbers without * were called inactive; i = inactive; . = no result given.

SMILES	ATG4B inh	UCH37 DUB inh	ALR inh	Calb FLC	NALP3 yeast inh	NALP1 yeast inh
Cc1cc(C)cc(NC(=O)CSc2nc3nc(C)cc(C)c3c(=O)[nH]2)c1	-24.9	4.4	99.1*	.	32.4	.
C=CCn1c(SCC(=O)Nc2ccc(Br)cc2)nc(O)c(CC)c1=O	-1.2	7.7	98.2*	13.6	-5.9	16.0
Cc1nn(Cc2ccc(C(=O)NN)cc2)c(C)c1Cl	2.2	4.8	.	-19.7	9.3	1.8
CCOC(=O)c1c(NC(=O)CC)sc(C(=O)N2CCCCC2)c1C	-1.9	0.9	-3.4	2.3	25.7	-0.8
Cc1cc(C)n2cc(CSc3nc4ccccc4s3)nc2n1	-0.9	-0.7	.	18.5	1.4	27.8
Cc1nc(N2CCN(C)CC2)c2cc(-c3ccccc3)sc2n1	-1.7	-3.7	96.5*	-2.4	8.4	9.3
COc1cc(/C=C2/SC(=O)NC2=O)ccc1Oc1ccc([N+](=O)[O-])cc1[N+](=O)[O-]	24.1	8.0	96.7*	13.7	6.6	.
CCOC(=O)c1c(NC(=O)C2CC(Cl)=CCC2C(=O)O)sc2c1CCCCC2 (configuration not stated)	21.1	-1.2	97.7*	-3.3	-0.5	5.6
Cc1ccc(C(=O)NC(=S)NNS(=O)(=O)c2ccccc2)cc1	-0.2	5.1	98.3*	6.8	0.3	13.6
CCN(CC)c1ccc(NC(=O)c2ccccc2F)cc1	16.6	3.6	99.2*	1.7	19.3	14.5
CC(=NNC(=O)Cn1cnc2ccccc21)c1cccs1	.	2.2	.	.	.	.
Cc1ccc([C@@H]2[C@@H]3C(=O)N(C)C(=O)[C@@H]3[C@]3(C)C(=O)N(Cc4ccccc4)CC(=O)N23)o1	4.3	24.9*	.	0.6	2.8	18.8
CCc1cc(=O)oc2c(CN3CCCC3)c(O)c(Cl)cc12	-2.2	i	5.1	2.1	-2.9	16.8
O=C(COC(=O)CNC(=O)c1ccc(Cl)c([N+](=O)[O-])c1)NNC(=O)c1cccs1	4.1	4.0	.	-5.8	11.6	.
Cc1cc2c(Nc3ccc(O)cc3)ncnc2s1	-7.8	5.6	93.6*	-0.1	6.1	2.1
COc1ccc(C=NNc2ncnc3sc(C)c(C)c23)cc1	.	2.6	.	.	.	.
CCCc1cn(S(=O)(=O)c2ccc(OC)cc2OC)nc1N	1.1	-0.2	98.0*	1.2	4.1	.
COc1ccc(Oc2c(OC)cc([N+](=O)[O-])c3ncccc23)cc1	-3.4	0.6	.	.	.	.
CCOc1ccc(N/C(SCc2cccc([N+](=O)[O-])c2)=C(/C#N)C(N)=O)cc1	-12.6	13.4	98.9*	7.7	-2.7	4.8
O=C(NCc1ccccn1)C(=O)NCC(c1ccco1)N1CCN(c2ccc(F)cc2)CC1 (configuration not stated)	-10.0	-0.2	98.0*	-3.1	0.7	19.1
Cc1noc(NS(=O)(=O)c2ccc(NC(=O)CS(=O)(=O)c3ccccc3)cc2)c1C	0.8	3.1	69.6	4.5	3.3	5.1
O=C(CCl)NN=C(c1ccccc1)c1ccccc1	21.8	2.8	94.3*	-6.4	-4.1	-30.2
CN(C)Cc1c(C(=O)NN=Cc2cccc(OCc3c(F)cccc3Cl)c2)nnn1-c1nonc1N	.	2.7	.	.	.	.
COc1ccc(N2CCN(C(=O)CCS(=O)(=O)c3ccc(C)cc3)CC2)cc1	-6.3	1.8	87.8*	-4.5	13.5	-18.7
CC(C)[C@H](NC(=O)OC(C)(C)C)C(=O)NN=Cc1ccc2nccnc2c1	.	3.4	.	.	.	.
SMILES	ATG4B inh	UCH37 DUB inh	ALR inh	Calb FLC	NALP3 yeast inh	NALP1 yeast inh
CN(C)c1ccc(NC(N)=S)cc1	-7.4	0.2	98.8*	-2.5	9.3	21.9
CC(C)OP(=O)(OC(C)C)C(C=O)=NNc1ccc([N+](=O)[O-])cc1	.	15.3	.	.	.	.
COc1ccc(N2CCN(C(=O)CCC(=O)N3Cc4ccccc4Oc4ncccc43)CC2)cc1	2.3	-1.2	90.2*	14.0	13.0	2.9
CCc1cc(=O)[nH]c(SCc2cccnc2)n1	-3.1	5.2	98.3*	4.0	5.1	13.0
C=CCn1c(SCc2nc3sc(C(=O)O)c(C)c3c(=O)[nH]2)nnc1-c1ccc(C(C)(C)C)cc1	8.0	2.4	98.1*	-1.6	3.6	-11.7
Cc1nc2ccccc2c(=O)n1CCc1ccccc1	-14.3	1.2	-20.1	-12.7	24.4	3.7
CCOc1ccccc1N(CC(=O)NN=C(C)c1cccc(Br)c1)S(C)(=O)=O	.	0.2	.	.	.	.
Cc1ccc(C=NNC(=O)c2cc3c(ccc4ccccc43)o2)cc1[N+](=O)[O-]	.	1.0	.	.	.	.
